Among the data in ChEMBL document CHEMBL1135578, “Rhodacyanine dyes as antimalarials. 1. Preliminary evaluation of their activity and toxicity” (J Med Chem, 2002) are EC50, Toxicity ratio and selectivity ratio values, retold here.

pEC50: −log10 of the molar value.

One data set has as its system Plasmodium falciparum. Put plainly: In vitro antimalarial activity against chloroquine-sensitive Plasmodium falciparum FCR3. The format is functional, organism-based. The procedure, abridged:
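In vitro growth of chloroquine-sensitive P. falciparum FCR-3 read as EC50; some entries are given as EC70 values (% parasite growth observed) where noted.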

The subject of data set [1] is FM3A. As to the kind of experiment: Cytotoxicity against mouse mammary tumor FM3A cells representing a model of host. The class given is functional, cell-based. The procedure, abridged:
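Growth of mouse mammary tumor FM3A cells, used as a host model, read as EC50; some entries are given as lower-effect ECx values (% growth observed) where noted.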

Data set [2] concerns FM3A. Put plainly: (§1) Selective toxicity- EC50 value of FM3A / EC50 value of Plasmodium falciparum. The class given is cell-based. The conditions noted are these: mouse, fm3a. The procedure, abridged:
(§2)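 Ratio computed as EC50 in FM3A cells divided by EC50 against P. falciparum FCR-3.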

The nature of data set [3]: as §1. The format is cell-based. The conditions noted are these: mouse, FM3A cells; read-out: Toxicity ratio. The procedure, abridged: as §2

`C=CCn1c(=O)/c(=C2\Sc3ccccc3N2C)s/c1=C\c1cccc[n+]1C` [listing 1 of 2 here] had a pEC50 in the data set with Plasmodium falciparum of less than 7.42.
As to `CCn1c(=O)/c(=C2\Sc3ccccc3N2C)s/c1=C\c1cccc[n+]1C.[Cl-]`, the negative logarithm of the EC50 (pEC50) in the data set with FM3A [1] (fm3a) is 4.80; with Plasmodium falciparum, 7.59. Also, the Toxicity ratio in the data set on FM3A [2] is 620.
As to `CCn1c(=O)/c(=C2\Sc3ccccc3N2C)s/c1=C\c1cccc(-c2ccccc2)[n+]1C`, the pEC50 is 5.72 in the data set on FM3A [1] (Mus musculus, FM3A) and 7.25 with Plasmodium falciparum (Plasmodium falciparum). The selectivity ratio in data set [3] turned out to be 34.
Taken in the same sequence, the figures for `CN1/C(=c2\s/c(=C\c3cccc[n+]3C)n(Cc3ccccc3)c2=O)Sc2ccccc21` were 6.10, 7.51 and 26.
On to `CCn1c(=O)/c(=C2\Sc3ccccc3N2C)s/c1=C\c1cccc[n+]1C.Cc1ccc(S(=O)(=O)[O-])cc1`, for which the pEC50 in the data set on FM3A [1] (fm3a) was 4.96; with Plasmodium falciparum, 7.64. Moreover, the Toxicity ratio in the data set on FM3A [2] is on record as 480.
For the compound `CC[N+]1=C(SC)S/C(=C2/Sc3ccccc3N2C)C1=O`, in the data set with Plasmodium falciparum (Plasmodium falciparum), the negative logarithm of the EC50 (pEC50) was 5.43.
`CCn1c(=O)/c(=C2\Sc3cc(C(F)(F)F)ccc3N2C)s/c1=C\c1cccc[n+]1CC`: the pEC50 with FM3A [1] (Mus musculus, FM3A) was 5.38; in the data set on Plasmodium falciparum (Plasmodium falciparum), 7.18. The selectivity ratio in data set [3] amounted to 64.
Taken in the same sequence, the figures for `CCn1c(=O)/c(=C2\Sc3ccccc3N2C)s/c1=C\c1ccc2ccccc2[n+]1C` were 6.24, 8.34 and 130.
Taken in the same sequence, the figures for `CCn1c(=O)/c(=C2\SCCN2C)s/c1=C\c1cccc[n+]1C` were less than 4.47, 6.64 and more than 150.
Taken in the same sequence, the figures for `CCn1c(=O)/c(=C2\Sc3ccccc3N2C)s/c1=C\c1cccc[n+]1C` were 4.85, 7.55 and 500.
Regarding `CN1/C(=c2\s/c(=C\c3cccc[n+]3C)n(C)c2=O)Sc2ccccc21`, the negative-log EC50 (pEC50) in the data set with FM3A [1] (Mus musculus, FM3A) is 5.42; in the data set on Plasmodium falciparum (Plasmodium falciparum), 7.35. In addition, the selectivity ratio in data set [3] is 84.
For `CCn1c(=O)/c(=C2\Sc3ccccc3N2C)s/c1=C\c1cccc[n+]1C.[OH-]`, the negative logarithm of the EC50 (pEC50) in the data set with FM3A [1] (fm3a) is 4.89; with Plasmodium falciparum it was 7.66. In addition, the Toxicity ratio in the data set on FM3A [2] turned out to be 590.
Take `CCN1C(=O)/C(=C2\Sc3ccccc3N2C)SC1=S`: the negative logarithm of the EC50 (pEC50) in the data set on Plasmodium falciparum (Plasmodium falciparum) was less than 4.55.
Consider `CCn1c(=O)/c(=C2\Sc3ccccc3N2C)s/c1=C\c1cc[n+](C)cc1`, for which the pEC50 with FM3A [1] (Mus musculus, FM3A) is less than 4.62; in the data set with Plasmodium falciparum (Plasmodium falciparum), 7.25. The selectivity ratio in data set [3] is more than 430.
Regarding `CCn1c(=O)/c(=C2\C=Cc3ccccc3N2C)s/c1=C\c1cccc[n+]1C`, the pEC50 with Plasmodium falciparum (Plasmodium falciparum) was 6.62.
For the compound `CCn1c(=O)/c(=C2\Sc3ccccc3N2C)s/c1=C\c1cccc[n+]1CC`, the negative-log EC50 (pEC50) in the data set with FM3A [1] (Mus musculus, FM3A) was 4.82; in the data set with Plasmodium falciparum (Plasmodium falciparum), 7.15. Also, the selectivity ratio in data set [3] was found to be 210.
For the compound `CCn1c(=O)/c(=C2\Sc3ccccc3N2C)s/c1=C\c1cccc[n+]1CCCCC(=O)O`, the pEC50 was less than 4.74 in the data set on FM3A [1] (Mus musculus, FM3A) and 6.17 in the data set with Plasmodium falciparum (Plasmodium falciparum). In addition, the selectivity ratio in data set [3] is more than 26.
For the compound `C=CCn1c(=O)/c(=C2\Sc3ccccc3N2C)s/c1=C\c1cc[n+](C)cc1`, the negative logarithm of the EC50 (pEC50) was 5.17 in the data set on FM3A [1] (Mus musculus, FM3A) and 7.85 in the data set with Plasmodium falciparum (Plasmodium falciparum). Moreover, the selectivity ratio in data set [3] was determined as 480.
For `CN1/C(=C\c2cccc[n+]2C)Sc2ccccc21`, the pEC50 with Plasmodium falciparum (Plasmodium falciparum) is 6.62.
Take `C=CCn1c(=O)/c(=C2\Sc3ccccc3N2C)s/c1=C\c1cccc[n+]1C` [listing 2 of 2 here]: the pEC50 in the data set with FM3A [1] (Mus musculus, FM3A) was 4.92; in the data set with Plasmodium falciparum, 7.92. Moreover, in data set [3], the selectivity ratio amounted to 1000.
Regarding `CN1/C(=c2\s/c(=C\c3cc[n+](C)cc3)n(Cc3ccccc3)c2=O)Sc2ccccc21`, the pEC50 with FM3A [1] (Mus musculus, FM3A) is 6.09; with Plasmodium falciparum (Plasmodium falciparum), 7.30. Besides, in data set [3], the selectivity ratio was found to be 16.
Taken in the same sequence, the figures for `CC[n+]1ccccc1/C=c1\s/c(=C2/Sc3ccccc3N2C)c(=O)n1CCCCC(=O)O` were less than 4.77, 5.82 and more than 11.
In the case of `CCn1c(=O)/c(=C2\Sc3ccc4ccccc4c3N2C)s/c1=C\c1cccc[n+]1CCO`, the pEC50 with FM3A [1] (Mus musculus, FM3A) was 5.30; in the data set with Plasmodium falciparum (Plasmodium falciparum), 7.37. Besides, the selectivity ratio in data set [3] is 120.
Taken in the same sequence, the figures for `CCn1c(=O)/c(=C2\Sc3ccccc3N2C)s/c1=C\c1cc[n+](C)c2ccccc12` were 6.17, 8.11 and 87.
With `CCN1C(=O)CS/C1=C\c1sc2ccccc2[n+]1CC`, the pEC50 in the data set with Plasmodium falciparum (Plasmodium falciparum) is 6.28.
Turning to `CCn1c(=O)/c(=C2\Sc3ccccc3N2C)s/c1=C\c1cccc[n+]1CCO`, the pEC50 in the data set with FM3A [1] (Mus musculus, FM3A) was less than 4.77; with Plasmodium falciparum (Plasmodium falciparum) it was 6.68. Also, the selectivity ratio in data set [3] is more than 81.
With `CCn1c(=O)/c(=C2\C=CC=CN2C)s/c1=C\c1cccc[n+]1C`, in the data set on Plasmodium falciparum (Plasmodium falciparum), the pEC50 was 6.46.
For the compound `CCN(CC)CCCC(C)Nc1ccnc2cc(Cl)ccc12` (stereo not given) [CHLOROQUINE], the selectivity ratio in data set [3] was 1800.
As for `CN(C)c1ccc2nc3ccc(N(C)C)cc3[s+]c2c1` [METHYLENE BLUE ANHYDROUS], the pEC50 in the data set on FM3A [1] (Mus musculus, FM3A) was 5.96; in the data set with Plasmodium falciparum (Plasmodium falciparum), 7.77. Further, the selectivity ratio in data set [3] came out at 65.
As to `C=C[C@H]1C[N@@]2CC[C@H]1C[C@H]2[C@H](O)c1ccnc2ccc(OC)cc12` [QUININE], the selectivity ratio in data set [3] amounted to 910.
Turning to `COC(=O)c1ccccc1-c1c2ccc(=N)cc-2oc2cc(N)ccc12` [RHODAMINE123], the pEC50 in the data set with FM3A [1] (Mus musculus, FM3A) is 5.00; with Plasmodium falciparum (Plasmodium falciparum) it was 6.52. Further, the selectivity ratio in data set [3] was 33.
